≈ marks a conversion by molar mass, not a printed value. Where a SMILES comes first, the peptide text is derived from it.
Assays:
Candida tropicalis = experiment: Antifungal activity against Candida tropicalis cgmcc2.1975 measured after 48 hrs by broth microdilution method; assay type: functional; conditions: cgmcc2.1975, 48 h
How it was run: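 Modified CLSI M27-A2 microdilution. Yeast colonies were diluted in MOPS-buffered RPMI 1640 to a final (0.5–1) × 10^3 CFU mL−1 and mixed with an equal volume of peptide serially diluted in 0.2% BSA. After 48 h at 28 °C, MIC was read at A492 as the lowest concentration inhibiting 95% of growth. At least three independent experiments, each with three technical replicates.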

Escherichia coli [1] = experiment: Bactericidal activity against Escherichia coli ATCC 25922 incubated for 24 hrs followed by replating on agar plate and measured after overnight incubation; assay type: functional; conditions: ATCC 25922, 24 h, read-out: MBC>99.9
How it was run: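 After the 24 h, 37 °C MHB microdilution (0.5–1 × 10^5 CFU mL−1 inoculum, peptides diluted in 0.2% BSA), 50 μL from each well was plated on agar and incubated overnight. MBC was taken as the lowest concentration killing >99.9% of cells. Three or more independent experiments, each with triplicate technical replicates.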

Escherichia coli [2] = experiment: Bactericidal activity against Escherichia coli K99 incubated for 24 hrs followed by replating on agar plate and measured after overnight incubation; assay type: functional; conditions: K99, 24 h, read-out: MBC>99.9
How it was run: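 Mid-log bacteria diluted in MHB to (0.5–1) × 10^5 CFU/mL and mixed 1:1 with peptide serially diluted in 0.2% BSA. After 24 h at 37 °C, 50 μL of each mixture was plated on agar and incubated overnight. MBC taken as the lowest concentration killing >99.9% of cells. At least three independent experiments, each with three technical replicates.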

Staphylococcus aureus [3] = experiment: Bactericidal activity against Staphylococcus aureus ATCC 29213 incubated for 24 hrs followed by replating on agar plate and measured after overnight incubation; assay type: functional; conditions: ATCC 29213, 24 h, read-out: MBC>99.9
How it was run: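 After the 24 h, 37 °C MHB microdilution MIC assay, 50 μL from each well was plated on agar and incubated overnight. MBC taken as lowest peptide concentration killing >99.9% of cells. At least three independent experiments, each with three technical replicates.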

Candida albicans [4] = experiment: Fungicidal activity against Candida albicans cgmcc2.2086 incubated for 48 hrs followed by replating on YM agar plate and measured after 48 hrs; assay type: functional
How it was run: (§1)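 Yeast diluted in MOPS-buffered RPMI 1640 to (0.5–1) × 10^3 CFU/mL (CLSI M27-A2, modified) and mixed 1:1 with peptide serially diluted in 0.2% BSA. After 48 h at 28 °C, 50 μL per well was plated on YM agar and incubated 48 h at 28 °C. MFC taken as the lowest concentration killing ≥99.9% of cells. Three or more independent experiments, triplicate wells.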

Candida parapsilosis = experiment: Fungicidal activity against Candida parapsilosis cgmcc2.3989 incubated for 48 hrs followed by replating on YM agar plate and measured after 48 hrs; assay type: functional; how it was run: as §1
Erythrocyte = experiment: Hemolytic activity in human RBC measured after 1 hr; assay type: ADME, cell-based
How it was run: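 Fresh healthy-donor human erythrocytes at ~1% (v/v) in PBS pH 7.4, mixed 1:1 with peptide (1–128 µM), 1 h at 37 °C. After centrifugation at 1000×g, supernatant hemoglobin read at 576 nm. Untreated cells set 0% and 0.1% Triton X-100 set 100%. MHC defined as the concentration giving >10% hemolysis. Three or more independent experiments, triplicates.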

Escherichia coli [5] = experiment: Antibacterial activity against Escherichia coli ATCC 25922 measured after 18 to 24 hrs in presence of ZnCl2; assay type: functional
Staphylococcus aureus [6] = experiment: Antibacterial activity against Staphylococcus aureus ATCC 29213 measured after 18 to 24 hrs in presence of KCl; assay type: functional
Staphylococcus aureus [7] = experiment: Antibacterial activity against Staphylococcus aureus ATCC 29213 measured after 18 to 24 hrs in presence of ZnCl2; assay type: functional
How it was run: (§2)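 MIC broth microdilution (MHB, 0.2% BSA peptide diluent, A492, 95% inhibition) run in the presence of physiological salts at final concentrations of 6 μM NH4Cl or 8 μM ZnCl2. Three independent assays, each with three technical replicates.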

Staphylococcus aureus [8] = experiment: Antibacterial activity against Staphylococcus aureus ATCC 29213 measured after 18 to 24 hrs in presence of NH4Cl; assay type: functional; how it was run: as §2
Candida albicans [9] = experiment: Antifungal activity against Candida albicans cgmcc2.2086 measured after 48 hrs in presence of NaCl by broth microdilution method; assay type: functional; conditions: cgmcc2.2086, 48 h
Lipid bilayer = experiment: Induction of membrane disruption in PG/CL/PE large unilamellar vesicles assessed as calcein-entrapped liposome leakage at 64 uM after 15 mins by spectrofluorophotometric assay relative to control
How it was run: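 Calcein (70 mM)-loaded LUVs of PG/CL/PE (2:1:7 w/w/w, E. coli membrane mimic), made by freeze-thaw and 100-nm extrusion, free dye removed on Sephadex G-50. LUVs (100 μM) exposed to peptide (1–64 μM) for 15 min. Leakage read at ex 490/em 520 nm: liposomes alone are background, Triton X-100 is 100%. Independent triplicates.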

Lipopolysaccharide (LPS) = experiment: Displacement of BODIPY-TR-cadaverine from Escherichia coli O111:B4 LPS after 1 hr by spectrofluorophotometric method
How it was run: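 LPS from E. coli O111:B4 (50 μg/mL) preincubated 4 h with BODIPY-TR-cadaverine (5 μg/mL) in 50 mM Tris, pH 7.4. Mixed with equal volume of peptide (1-64 µM) and incubated 1 h at 37 °C, then fluorescence read. %ΔF = (Fobs−F0)/(F100−F0)×100, with 10 μg mL-1 polymyxin B defining F100. Three technical replicates per experiment.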

[10] = Conformational stability in sodium dodecyl sulfate assessed as beta-sheet conformation by measuring absorption spectra at maximum dichroic band at 35 uM by CD spectra analysis; assay type: physicochemical
How it was run: (§3)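 CD spectra from 190 to 250 nm of peptide at 35 μM in 10 mM PBS, 30 mM SDS micelles or 50% TFE, recorded in a 1.0-mm quartz cell. Ellipticity was converted to mean residue ellipticity. Three independent scans, each averaged over more than 3 runs.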

[11] = Conformational stability in sodium dodecyl sulfate assessed as beta-sheet conformation by measuring absorption spectra at minimum dichroic band at 35 uM by CD spectra analysis; assay type: physicochemical; how it was run: as §3
[12] = Hemolytic activity in human RBC at 128 uM measured after 1 hr relative to control; assay type: ADME, cell-based, Erythrocyte; conditions: human red blood cells (erythrocytes), read-out: Activity
How it was run: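 Fresh human erythrocytes at ~1% (v/v) in PBS pH 7.4, mixed with equal volume of peptide (1-128 µM) for 1 h at 37 °C. After centrifugation, hemoglobin in the supernatant read at 576 nm. Untreated cells set 0% and 0.1% Triton X-100 set 100% hemolysis. At least three independent experiments, each in triplicate.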

Pseudomonas aeruginosa = experiment: Antibacterial activity against Pseudomonas aeruginosa ATCC 27853 assessed as ratio of MBC after and before 30 serial passages at sub-MBC; assay type: functional
How it was run: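 P. aeruginosa ATCC 27853 passaged every 24 h by 100-fold dilution in MHB containing sub-MBC drug, for 30 passages. MBC was tested on the cells from each passage. Control cells were passaged in drug-free MHB. Run independently in triplicate with three biological replicates.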

[13] = Conformational stability in sodium dodecyl sulfate at 35 uM by CD spectra analysis; assay type: physicochemical; how it was run: as §3

Row | Compound | MIC95 (Candida tropicalis) | MBC (Escherichia coli [1]) | MBC (Escherichia coli [2]) | MBC (Staphylococcus aureus [3]) | MFC<=99.9 (Candida albicans [4]) | MFC<=99.9 (Candida parapsilosis) | MHC10 (Erythrocyte) | MIC95 (Escherichia coli [5]) | MIC95 (Staphylococcus aureus [6]) | MIC95 (Staphylococcus aureus [7]) | MIC95 (Staphylococcus aureus [8]) | MIC95 (Candida albicans [9]) | Activity (Lipid bilayer) | Activity (Lipopolysaccharide (LPS)) | Wavelength of maximum dichroic band [10] | Activity [11] | hemolysis at 1 h, 128 µM [12] | Ratio (Pseudomonas aeruginosa) | Stability [13]
1 | H-AARIILRWRFR-NH2 | 4 µM | 4 µM | 4 µM | 2 µM | 8 µM | 8 µM | > 128 µM | 4 µM | 1 µM | 1 µM | 2 µM | 16 µM | 65% | Dose-dependent effect | 200 nm | 216 to 220 nm | – | – | –
2 | CC[C@H](C)[C@H](NC(=O)CN)C(=O)NCC(=O)N[C@@H](C)C(=O)N[C@H](C(=O)N[C@@H](CC(C)C)C(=O)N[C@@H](CCCCN)C(=O)N[C@H](C(=O)N[C@@H](CC(C)C)C(=O)N[C@H](C(=O)N[C@H](C(=O)NCC(=O)N[C@@H](CC(C)C)C(=O)N1CCC[C@H]1C(=O)N[C@@H](C)C(=O)N[C@@H](CC(C)C)C(=O)N[C@H](C(=O)N[C@@H](CO)C(=O)N[C@@H](Cc1c[nH]c2ccccc12)C(=O)N[C@H](C(=O)N[C@@H](CCCCN)C(=O)N[C@@H](CCCNC(=N)N)C(=O)N[C@@H](CCCCN)C(=O)N[C@@H](CCCNC(=N)N)C(=O)N[C@@H](CCC(N)=O)C(=O)N[C@@H](CCC(N)=O)C(N)=O)[C@@H](C)CC)[C@@H](C)CC)[C@@H](C)O)[C@@H](C)O)C(C)C)C(C)C [MELITTIN] | 4 µM (≈ 11.4 µg/mL) | 4 µM (≈ 11.4 µg/mL) | 2 µM (≈ 5.69 µg/mL) | 8 µM (≈ 22.8 µg/mL) | 8 µM (≈ 22.8 µg/mL) | 4 µM (≈ 11.4 µg/mL) | 1 µM | 2 µM | 4 µM | 4 µM | 4 µM | 8 µM | – | Dose-dependent effect | – | – | 84 to 94% | 128 | –
3 | CC[C@H](C)[C@H](NC(=O)[C@H](CCCCN)NC(=O)[C@H](C)NC(=O)[C@H](C)N)C(=O)N[C@H](C(=O)N[C@@H](CC(C)C)C(=O)N[C@@H](CC(N)=O)C(=O)N1CCC[C@H]1C(=O)N[C@@H](CCCCN)C(=O)N[C@@H](Cc1ccccc1)C(=O)N[C@@H](CCCNC(=N)N)C(=O)N[C@@H](CS)C(=O)N[C@@H](CCCCN)C(=O)N[C@@H](C)C(=O)N[C@@H](C)C(=O)N[C@@H](Cc1ccccc1)C(=O)N[C@@H](CS)C(N)=O)[C@@H](C)CC (H-AAKIILNPKFRCKAAFC-NH2) | > 128 µM | 64 µM (≈ 121 µg/mL) | 64 µM (≈ 121 µg/mL) | – | – | – | 32 µM | 64 µM | > 128 µM | > 128 µM | > 128 µM | > 128 µM | < 5% | Dose-dependent effect | – | – | 20% | – | Unstable

Reference: ChEMBL document CHEMBL4350958, “Rational Design of Short Peptide Variants by Using Kunitzin-RE, an Amphibian-Derived Bioactivity Peptide, for Acquired Potent Broad-Spectrum Antimicrobial and Improved Therapeutic Potential of Commensalism Coinfection of Pathogens” (J Med Chem, 2019)
